Hits are enriched below; roughly 4.1% of the tested compounds scored in any of these assays.
KCNQ1 act: potentiators or activators of KCNQ1 channel, primary screen, cell-based, thallium flux, high-throughput. B-score at 10 µM. Potassium voltage-gated channel subfamily KQT member 1 (Homo sapiens), P51787. actives 0.35% (n = 310,000). AID 2648, 2010. CHO-K1 KCNQ1, thallium flux FluxOR fluorescence; hits give high values;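 active means fluorescence ratio B-score, a plate-corrected score, at least three library SD, with initial intensity B-score within 5 SD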
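Material: CHO-K1 cells stably expressing KCNQ1. Medium: assay buffer for compound exposure, DMSO matched across wells. Reagent: K+/Tl+ depolarizing stimulus. Compound dosing: single-concentration screen. Times: 37 °C overnight plating, 90-min dark dye load, 20-min compound pretreatment. Technique: FluxOR Tl+ flux fluorescence.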
Cl transport mod: KCC2 cotransporter modulators, thallium flux, primary screen, cell-based, HEK293 KCC2, FluoZin-2 fluorescence, MLSMR; Solute carrier family 12 member 5 (Homo sapiens), Q9H2X9; KCC2 cells, thallium flux FluoZin-2 fluorescence; B-score of Tl+ flux slope (higher = more flux/activation; lower = inhibition) at 10 µM; actives 2.2% (n = 190,000);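 active means thallium flux slope and its plate-corrected score both differing from the plate sample mean at a set confidence after two filtering rounds, in either direction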;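 further: slope of fluorescence scaled to starting intensity during 10 to 20 s after thallium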
KCNQ1 inh: inhibitors of human KCNQ1 channel, primary screen, cell-based, thallium flux, high-throughput; B-score at 10 µM; Potassium voltage-gated channel subfamily KQT member 1 (Homo sapiens), P51787; CHO-K1 KCNQ1, FluxOR thallium flux fluorescence; hits give high values; actives 1.3% (n = 310,000);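 active means compounds whose thallium flux B-score, printed positive for inhibition, exceeds three library SD while starting fluorescence stays within three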;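 further: channel opened by potassium depolarization with thallium stimulus after 20 min compound exposure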
hERG rescue: hERG rescue from dofetilide block, primary screen, cell-based, CHO-hERG, FluxOR thallium flux, dofetilide IC70; actives 0.51% (n = 310,000); AID 1511, 2009; activation (rescue from dofetilide block), less the hit threshold, % at 10 µM; dofetilide IC70 present;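 active means activation above the mean of controls blocked by dofetilide plus 5 SD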;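 further: thallium influx through hERG after potassium depolarization seen as dye fluorescence rise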
KCNK3 block: human KCNK3 channel inhibitors, primary screen, CHO cells, FluxOR thallium flux, B-score. FluxOR fluorescence; hits give low values. Potassium channel subfamily K member 3 (Homo sapiens), O14649. B-score at 10 µM. actives 0.84% (n = 340,000). AID 602410, 2012;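 active means B-score under library mean minus 4 SD, starting fluorescence ratio at most library mean plus 5 SD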;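 further: more negative B-score means stronger inhibition of thallium flux through KCNK3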
KCNK9 inh: KCNK9 potassium channel inhibitors, primary screen, HEK293 cells, thallium flux. AID 488922, 2010. Potassium channel subfamily K member 9 (Homo sapiens), Q9NPC2. B-score at 10 µM. FluxOR thallium flux fluorescence; hits give low values. actives 1.2% (n = 310,000);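 active means ratio B-score over 3 SD below the library mean, with starting fluorescence within 5 SD of its mean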;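 further: negative B-score means less thallium flux so channel inhibition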
Numbers stand for hits.

What do the screens show for `O=C(CSCc1cnn(-c2ccccc2)c1-n1cccc1)NCc1cccnc1`?
KCNQ1 act: inactive; Cl transport mod: inactive; KCNQ1 inh: inactive; hERG rescue: 9.2; KCNK3 block: inactive; KCNK9 inh: inactive

How did COc1cccc(NC(=O)COC(=O)CCC2CCCC2)c1 do in these assays?
KCNK3 block: inactive

What do the screens show for `CCC(C(=O)Nc1cccc(S(=O)(=O)N(C)c2ccccc2)c1)c1ccccc1` (stereo not given)?
KCNK3 block: -9.95

Results for C/C(Cl)=C\COc1cc(C)nc2c(Br)cccc12 ?
KCNQ1 act: inactive; Cl transport mod: inactive; KCNQ1 inh: inactive; hERG rescue: inactive; KCNK3 block: inactive; KCNK9 inh: -7.49

What do the screens show for `CCOc1ccc(/C=C2/SC(=O)NC2=S)cc1`?
KCNQ1 act: 112; Cl transport mod: 68.5; KCNQ1 inh: inactive; hERG rescue: 37.1; KCNK3 block: inactive; KCNK9 inh: inactive

How did CS(=O)(=O)c1ccc(Cl)c(NC(=O)C2CCCN(C(=O)c3ccc(Cl)cc3)C2)c1 (stereo not given) do in these assays?
KCNQ1 act: inactive; KCNQ1 inh: inactive; hERG rescue: inactive; KCNK3 block: inactive; KCNK9 inh: inactive

How did Cc1ccc2nc(N3C(=O)C(O)=C(C(=O)c4ccc(C)o4)C3c3ccc(O)cc3)sc2c1 (stereo not given) do in these assays?
KCNK3 block: inactive

Results for O=C(COC(=O)c1ccccc1OC(F)F)Nc1ccc2[nH]c(=O)[nH]c2c1 ?
KCNQ1 act: inactive; KCNQ1 inh: inactive; hERG rescue: inactive; KCNK3 block: inactive; KCNK9 inh: inactive

How did CCOCCCNC(=O)/C(C#N)=C/c1cc(OC)c(O)c([N+](=O)[O-])c1 do in these assays?
KCNQ1 act: inactive; Cl transport mod: inactive; KCNQ1 inh: inactive; hERG rescue: inactive; KCNK3 block: inactive; KCNK9 inh: inactive

How did CC(Nc1nc(-c2ccccc2O)nc2ccccc12)c1ccccc1 (stereo not given) do in these assays?
KCNQ1 act: inactive; Cl transport mod: inactive; KCNQ1 inh: inactive; hERG rescue: inactive; KCNK3 block: inactive; KCNK9 inh: inactive

What do the screens show for `CC1=NN(C(N)=S)C(=O)C1N=Nc1ccccc1C` (stereo not given)?
KCNQ1 act: inactive; Cl transport mod: 18; KCNQ1 inh: inactive; hERG rescue: inactive; KCNK3 block: inactive; KCNK9 inh: inactive

What do the screens show for `COc1ccc(NC(=O)C(=O)NNC(=O)c2cccs2)c(OC)c1`?
KCNQ1 act: 22; Cl transport mod: 10.8; KCNQ1 inh: inactive; hERG rescue: 12.1; KCNK3 block: inactive; KCNK9 inh: inactive

What do the screens show for `CCOCCN1CCN(c2c(CC)c(C)nc3cc(-c4cc(OC)cc(OC)c4)nn23)CC1`?
KCNQ1 act: inactive; Cl transport mod: inactive; KCNQ1 inh: inactive; hERG rescue: inactive; KCNK3 block: inactive; KCNK9 inh: -7.2

How did Cc1noc(/C=C/N(C)C)c1S(=O)(=O)N1CCCC(C(=O)NC2CCCCC2)C1 (stereo not given) do in these assays?
KCNQ1 act: inactive; Cl transport mod: inactive; KCNQ1 inh: inactive; hERG rescue: inactive; KCNK3 block: inactive; KCNK9 inh: inactive

Results for CCN1CCN(Cc2ccc(NC(=O)c3cc(NC(=O)c4cc(-c5ccc(OC)cc5)n[nH]4)cc(OC)c3)cc2C(F)(F)F)CC1 ?
KCNQ1 act: inactive; Cl transport mod: inactive; KCNQ1 inh: inactive; hERG rescue: inactive; KCNK3 block: inactive; KCNK9 inh: inactive

Results for Cc1ccc(S(=O)(=O)N(C)C)cc1NC(=O)COC(=O)/C(=C/c1ccc(F)cc1)c1cccs1 ?
KCNQ1 act: inactive; Cl transport mod: inactive; KCNQ1 inh: inactive; hERG rescue: inactive; KCNK3 block: inactive; KCNK9 inh: -7.33

Results for COc1ccc(NC(=O)CN2C(=O)NC(c3ccccc3)(c3ccccc3)C2=O)cc1 ?
KCNQ1 act: inactive; KCNQ1 inh: inactive; hERG rescue: inactive; KCNK3 block: inactive; KCNK9 inh: inactive

How did CN(C)CCN(Cc1ccccc1)S(=O)(=O)c1ccc2c(c1)n(C)c(=O)c(=O)n2C do in these assays?
KCNQ1 act: inactive; Cl transport mod: inactive; KCNQ1 inh: inactive; hERG rescue: inactive; KCNK3 block: inactive; KCNK9 inh: -7

Results for Cc1cc(O)cc2c1C(=O)/C(=C/c1ccco1)O2 ?
KCNQ1 act: inactive; KCNQ1 inh: 11; hERG rescue: inactive; KCNK3 block: inactive; KCNK9 inh: inactive

Results for Cc1c(NC(=O)CN2c3cccc4cccc(c34)S2(=O)=O)c(=O)n(-c2ccccc2)n1C ?
KCNQ1 act: inactive; Cl transport mod: inactive; KCNQ1 inh: inactive; hERG rescue: inactive; KCNK3 block: inactive; KCNK9 inh: inactive

Results for CC[C@H](C)/C=C/C1=CC2=C(Cl)C(=O)[C@@]3(C)OC(=O)C(C(=O)[C@H](C)[C@@H](C)O)=C3C2=CO1 ?
KCNQ1 act: inactive; KCNQ1 inh: 6; hERG rescue: inactive; KCNK3 block: inactive; KCNK9 inh: inactive

What do the screens show for `COc1ccc2nc(SCC(=O)NCC(F)(F)F)[nH]c2c1`?
KCNQ1 act: inactive; Cl transport mod: inactive; KCNQ1 inh: inactive; hERG rescue: 5.2; KCNK3 block: inactive; KCNK9 inh: inactive

How did CCOc1ccccc1C(=O)NCC(=O)OCC(=O)N1CCCC1 do in these assays?
KCNK3 block: inactive

Results for O=C(COC(=O)c1cc(-c2cccs2)nn1-c1ccccc1)Nc1cccc([N+](=O)[O-])c1 ?
KCNQ1 act: inactive; Cl transport mod: inactive; KCNQ1 inh: inactive; hERG rescue: inactive; KCNK3 block: inactive; KCNK9 inh: -6.8

What do the screens show for `Cc1ccc(-c2c(=O)n(O)c3ccccc3[n+]2[O-])cc1`?
KCNQ1 act: 17; KCNQ1 inh: inactive; hERG rescue: inactive; KCNK3 block: inactive; KCNK9 inh: inactive

What do the screens show for `COc1ccc(C(=O)NC(=S)NC(C)(C)C)cc1Br`?
KCNQ1 act: inactive; Cl transport mod: 4.1; KCNQ1 inh: inactive; hERG rescue: inactive; KCNK3 block: inactive; KCNK9 inh: inactive

What do the screens show for `COc1ccc(CC(=O)Nc2nc(-c3cc(OC)ccc3OC)cs2)cc1`?
KCNQ1 act: inactive; Cl transport mod: inactive; KCNQ1 inh: inactive; hERG rescue: inactive; KCNK3 block: inactive; KCNK9 inh: inactive

How did CCc1cc(-c2n[nH]c(=S)n2C(C)c2ccccc2)cs1 (stereo not given) do in these assays?
KCNQ1 act: inactive; Cl transport mod: 3.9; KCNQ1 inh: inactive; hERG rescue: inactive; KCNK3 block: inactive; KCNK9 inh: inactive

What do the screens show for `CC(C)(C)NNC(=S)Nc1ccc(S(=O)(=O)N2CCOCC2)cc1`?
KCNQ1 act: inactive; Cl transport mod: inactive; KCNQ1 inh: inactive; hERG rescue: inactive; KCNK3 block: inactive; KCNK9 inh: inactive

Source: PubChem (several laboratories)
